System: HEK-293T
Experiment: Multiplex assay against HEK293T
Assay type: toxicity, cell-based
Details: human
How it was run: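 Live cells were stained at seeding with Hoechst33342, BioTracker Green Microtubule Cytoskeleton Dye, MitoTracker Red and Annexin V Alexa Fluor 680. Following compound addition, they were imaged on a CQ1 microscope at 37°C and 5% CO2 and gated by CellPathfinder machine learning into Hoechst high-intensity objects or normal cells, with normal cells split into healthy, pyknosed or fragmented nuclei and pyknosed cells into mitotic or apoptotic. Tubulin, mitochondrial-mass and membrane-permeability phenotypes are per cents of healthy-nucleus cells.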

[1] = 12 h, 1 µM, compound concentration 1 uM, replicate 1
[2] = 12 h, 1 µM, compound concentration 1 uM, replicate 2
[3] = 12 h, 10 µM, compound concentration 10 uM, replicate 1
[4] = 12 h, 10 µM, compound concentration 10 uM, replicate 2
[5] = 24 h, 1 µM, compound concentration 1 uM, replicate 1
[6] = 24 h, 1 µM, compound concentration 1 uM, replicate 2
[7] = 24 h, 10 µM, compound concentration 10 uM, replicate 1
[8] = 24 h, 10 µM, compound concentration 10 uM, replicate 2
[9] = 48 h, 1 µM, compound concentration 1 uM, replicate 1
[10] = 48 h, 1 µM, compound concentration 1 uM, replicate 2
[11] = 48 h, 10 µM, compound concentration 10 uM, replicate 1
[12] = 48 h, 10 µM, compound concentration 10 uM, replicate 2

Cc1cc(NC(=O)NCCN2CCC(O)(Cc3ccccc3)CC2)c2ccccc2n1 [PALOSURAN]
Population Apoptotic (%) [1]: 36% | Population Fragmented Nuclei (%) [1]: 7% | Population Healthy Nuclei (%) [1]: 77% | Population Hoechst High Intensity Objects (%) [1]: 6% | Population Membrane Permeable-Phenotype (%) [1]: 0% | Population Mitochondria Different-Phenotype (%) [1]: 42% | Population Mitotic Cells (%) [1]: 63% | Population Normal (%) [1]: 93% | Population Pyknosed Nuclei (%) [1]: 14% | Population Tubulin-Different-Phenotype (%) [1]: 25% | Total Cell Count [1]: 373 | Population Apoptotic (%) [2]: 48% | Population Fragmented Nuclei (%) [2]: 9% | Population Healthy Nuclei (%) [2]: 81% | Population Hoechst High Intensity Objects (%) [2]: 9% | Population Mitochondria Different-Phenotype (%) [2]: 57% | Population Mitotic Cells (%) [2]: 52% | Population Normal (%) [2]: 90% | Population Pyknosed Nuclei (%) [2]: 8% | Population Tubulin-Different-Phenotype (%) [2]: 26% | Total Cell Count [2]: 326 | Population Apoptotic (%) [3]: 38% | Population Fragmented Nuclei (%) [3]: 5% | Population Healthy Nuclei (%) [3]: 81% | Population Hoechst High Intensity Objects (%) [3]: 8% | Population Membrane Permeable-Phenotype (%) [3]: 0% | Population Mitochondria Different-Phenotype (%) [3]: 53% | Population Mitotic Cells (%) [3]: 61% | Population Normal (%) [3]: 91% | Population Pyknosed Nuclei (%) [3]: 12% | Population Tubulin-Different-Phenotype (%) [3]: 41% | Total Cell Count [3]: 461 | Population Apoptotic (%) [4]: 61% | Population Healthy Nuclei (%) [4]: 75% | Population Mitochondria Different-Phenotype (%) [4]: 76% | Population Mitotic Cells (%) [4]: 38% | Population Pyknosed Nuclei (%) [4]: 18% | Population Tubulin-Different-Phenotype (%) [4]: 42% | Total Cell Count [4]: 346 | Population Apoptotic (%) [5]: 17% | Population Fragmented Nuclei (%) [5]: 9% | Population Healthy Nuclei (%) [5]: 78% | Population Hoechst High Intensity Objects (%) [5]: 6% | Population Membrane Permeable-Phenotype (%) [5]: 0% | Population Mitochondria Different-Phenotype (%) [5]: 24% | Population Mitotic Cells (%) [5]: 82% | Population Normal (%) [5]: 93% | Population Pyknosed Nuclei (%) [5]: 11% | Population Tubulin-Different-Phenotype (%) [5]: 19% | Total Cell Count [5]: 511 | Population Apoptotic (%) [6]: 46% | Population Fragmented Nuclei (%) [6]: 10% | Population Healthy Nuclei (%) [6]: 76% | Population Hoechst High Intensity Objects (%) [6]: 4% | Population Mitochondria Different-Phenotype (%) [6]: 45% | Population Mitotic Cells (%) [6]: 53% | Population Normal (%) [6]: 95% | Population Pyknosed Nuclei (%) [6]: 13% | Population Tubulin-Different-Phenotype (%) [6]: 14% | Total Cell Count [6]: 343 | Population Apoptotic (%) [7]: 35% | Population Fragmented Nuclei (%) [7]: 8% | Population Healthy Nuclei (%) [7]: 79% | Population Hoechst High Intensity Objects (%) [7]: 4% | Population Membrane Permeable-Phenotype (%) [7]: 0% | Population Mitochondria Different-Phenotype (%) [7]: 43% | Population Mitotic Cells (%) [7]: 64% | Population Normal (%) [7]: 95% | Population Pyknosed Nuclei (%) [7]: 11% | Population Tubulin-Different-Phenotype (%) [7]: 32% | Total Cell Count [7]: 598 | Population Apoptotic (%) [8]: 51% | Population Fragmented Nuclei (%) [8]: 7% | Population Healthy Nuclei (%) [8]: 83% | Population Hoechst High Intensity Objects (%) [8]: 6% | Population Mitochondria Different-Phenotype (%) [8]: 64% | Population Mitotic Cells (%) [8]: 48% | Population Normal (%) [8]: 93% | Population Pyknosed Nuclei (%) [8]: 9% | Population Tubulin-Different-Phenotype (%) [8]: 26% | Total Cell Count [8]: 396 | Population Apoptotic (%) [9]: 19% | Population Fragmented Nuclei (%) [9]: 15% | Population Healthy Nuclei (%) [9]: 79% | Population Hoechst High Intensity Objects (%) [9]: 3% | Population Membrane Permeable-Phenotype (%) [9]: 1% | Population Mitochondria Different-Phenotype (%) [9]: 16% | Population Mitotic Cells (%) [9]: 80% | Population Normal (%) [9]: 96% | Population Pyknosed Nuclei (%) [9]: 5% | Population Tubulin-Different-Phenotype (%) [9]: 12% | Total Cell Count [9]: 938 | Population Apoptotic (%) [10]: 32% | Population Fragmented Nuclei (%) [10]: 13% | Population Healthy Nuclei (%) [10]: 81% | Population Membrane Permeable-Phenotype (%) [10]: 0% | Population Mitochondria Different-Phenotype (%) [10]: 24% | Population Mitotic Cells (%) [10]: 67% | Population Tubulin-Different-Phenotype (%) [10]: 15% | Total Cell Count [10]: 552 | Population Apoptotic (%) [11]: 29% | Population Fragmented Nuclei (%) [11]: 15% | Population Healthy Nuclei (%) [11]: 75% | Population Hoechst High Intensity Objects (%) [11]: 5% | Population Membrane Permeable-Phenotype (%) [11]: 0% | Population Mitochondria Different-Phenotype (%) [11]: 34% | Population Mitotic Cells (%) [11]: 70% | Population Normal (%) [11]: 94% | Population Pyknosed Nuclei (%) [11]: 8% | Population Tubulin-Different-Phenotype (%) [11]: 17% | Total Cell Count [11]: 874 | Population Apoptotic (%) [12]: 41% | Population Fragmented Nuclei (%) [12]: 9% | Population Healthy Nuclei (%) [12]: 84% | Population Hoechst High Intensity Objects (%) [12]: 4% | Population Mitochondria Different-Phenotype (%) [12]: 42% | Population Mitotic Cells (%) [12]: 58% | Population Normal (%) [12]: 95% | Population Pyknosed Nuclei (%) [12]: 6% | Population Tubulin-Different-Phenotype (%) [12]: 19% | Total Cell Count [12]: 570
